Shown are actives, neighbours in structure and some others; about 9.2% of the full set was active somewhere.
ERa SRC1 pot: ER-alpha (human) coactivator binding potentiation | P03372 | TR-FRET ERalpha-LBD/SRC-Cy5 coactivator binding, 2 h; 100 = basal binding, no effect | coactivator binding (% of control), % at 25.6 µM | 1.3% of 86,000 active | AID 639; in the data active means activity above about 200%;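 further: binding measured in presence of low estradiol as agonist stimulus; 0% = peptide alone without receptor and 100% = receptor with peptide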
ERa coact inh: blocks coactivator binding to human estrogen receptor alpha; TR-FRET ER-alpha LBD / SRC-1 peptide, estradiol-bound; inhibition, % at 25.6 µM; 1.7% of 86,000 active; in the data active means inhibition above about 50%;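 further: 0% = receptor plus peptide control and 100% = peptide only without receptor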
ERb SRC1 inh: ER-beta (human) coactivator binding inhibition | Q92731 | TR-FRET ER-beta LBD / SRC1-Cy5 peptide binding; receptor agonist-loaded with 1 µM estradiol | inhibition, % at 25.6 µM | 1.3% of 86,000 active | AID 633;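 active means compounds whose percent inhibition of the receptor-coactivator binding signal exceeds about 50% in the single-dose screen, limit read from the data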;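 further: 0% = receptor plus peptide wells without compound and 100% = peptide-only wells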
Target sequence (Q92731 whole entry, looked up, the tested form may be a part): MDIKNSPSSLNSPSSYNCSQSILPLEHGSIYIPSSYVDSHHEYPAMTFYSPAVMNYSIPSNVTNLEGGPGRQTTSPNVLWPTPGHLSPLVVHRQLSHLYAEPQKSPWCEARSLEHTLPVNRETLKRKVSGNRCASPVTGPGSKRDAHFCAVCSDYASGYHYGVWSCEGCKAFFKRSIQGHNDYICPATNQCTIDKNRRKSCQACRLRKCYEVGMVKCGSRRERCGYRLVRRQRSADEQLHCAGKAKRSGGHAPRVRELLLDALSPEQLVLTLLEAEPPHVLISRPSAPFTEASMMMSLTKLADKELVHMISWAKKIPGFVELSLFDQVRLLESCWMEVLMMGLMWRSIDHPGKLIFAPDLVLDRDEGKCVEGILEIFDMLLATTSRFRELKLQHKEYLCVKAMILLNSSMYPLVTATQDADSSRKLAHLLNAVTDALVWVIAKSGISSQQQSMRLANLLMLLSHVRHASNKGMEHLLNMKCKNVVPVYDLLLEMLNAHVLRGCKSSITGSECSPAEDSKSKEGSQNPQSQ
HUVEC inhibit: human endothelial cell proliferation inhibition | HUVEC proliferation, CellTiter-Glo luminescence, 72 h; stronger effect = lower value | viability, % at 10 µM (by protocol) | 1.1% of 86,000 active | AID 648;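 active means viability at or below 30%; inactive means viability above 30%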;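 further: 100% = median luminescence of DMSO-only cell control wells on each plate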
H69AR growth 86K: growth inhibitors of human H69AR lung tumor cells | viability, % at 10 µM | 6% of 85,000 active | AID 598 | H69AR lung tumor viability, ATP luminescence, 72 h; stronger effect = lower value;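 active means viability at or below 40%; inactive means viability above 40%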;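 further: multidrug resistant small cell line overexpressing MRP-1 efflux transporter; 100% = mean luminescence of untreated control wells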
Fibroblast inh: blocks proliferation of human lung fibroblasts; 1.1% of 85,000 active; LL 47 human lung fibroblast viability, ATP luminescence; stronger effect = lower value; viability, % at 10 µM;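 active means viability at or below 50% in the single dose screen; inactive means viability above 50%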;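 further: compound exposure lasted 72 h before the ATP readout; 100% = median luminescence of untreated cell-only wells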
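Test system: LL 47 human lung fibroblasts / Quantity: 1,150 cells in each well / Medium: IMEM growth medium with 15% fetal bovine serum / Incubation: 72 h compound exposure at 37 °C after overnight plating / Detection: CellTiter-Glo luminescence measuring cellular ATP / Read-out: % viability versus median cells-only luminescence / Benchmarks: cell-only wells, no compound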
Starred values were filed as active, the others as inactive; [ ] = remark or other dose.

Cc1ccc(NC(=O)N2CCC(C(=O)Nc3ccc(C)cc3C)CC2)cc1 was read as ERa SRC1 pot 106, ERa coact inh 16, ERb SRC1 inh 6, HUVEC inhibit 104, H69AR growth 86K 105 and Fibroblast inh 93.
For O=S(=O)(/C=C/c1ccccc1)n1cnc2ccccc21 the results were ERa SRC1 pot 109, ERa coact inh 6, ERb SRC1 inh 7, HUVEC inhibit 84, H69AR growth 86K 20* and Fibroblast inh 68.
COC(=O)c1c(NC(=O)c2ccco2)sc(C(=O)Nc2ccc(F)cc2)c1C was read as ERa SRC1 pot 108, ERa coact inh 15, ERb SRC1 inh -1, HUVEC inhibit 34, H69AR growth 86K 3.6* and Fibroblast inh 100.
`CC(=O)Oc1ccc(N(C(C)=O)S(=O)(=O)c2cccs2)c2ccccc12` gave ERa SRC1 pot 78, ERa coact inh 0, ERb SRC1 inh 11, HUVEC inhibit 4.0*, H69AR growth 86K 1.4* and Fibroblast inh 112.
For Cc1ccc(N(C(=O)CNC(=O)c2ccco2)C(C(=O)NCC2CCCO2)c2ccccc2)cc1 (configuration not stated) the results were ERa SRC1 pot 119, ERa coact inh 1, ERb SRC1 inh 1, HUVEC inhibit 85, H69AR growth 86K 95 and Fibroblast inh 100.
Screening CCCc1cc(-n2ccnc2)n2c(nc3ccccc32)c1C#N returned ERa SRC1 pot 105, ERa coact inh 66*, ERb SRC1 inh 41, HUVEC inhibit 92, H69AR growth 86K 45 and Fibroblast inh 81.
Screening Cc1c(Cl)cccc1NC(=S)NN1CCOCC1 returned ERa SRC1 pot 110, ERa coact inh -8, ERb SRC1 inh -5, HUVEC inhibit 97, H69AR growth 86K 100 and Fibroblast inh 106.
For COc1cccc(-c2noc(C3CCCN(S(=O)(=O)c4cccc(Cl)c4C)C3)n2)c1 (configuration not stated) the results were ERa SRC1 pot 120, ERa coact inh -2, ERb SRC1 inh 2, HUVEC inhibit 95, H69AR growth 86K 83 and Fibroblast inh 99.
For N#Cc1cc2c(nc1SCC(O)CS(=O)(=O)Cc1ccccc1)CCCC2 (configuration not stated) the results were ERa SRC1 pot 99, ERa coact inh -10, ERb SRC1 inh 7, HUVEC inhibit 89, H69AR growth 86K 69 and Fibroblast inh 94.
Screening CCOC(=O)N1CCN(C(=O)CSc2cc(C)nc3c(-c4ccccc4OC)c(C)nn23)CC1 returned ERa SRC1 pot 124, ERa coact inh -4, ERb SRC1 inh -5, HUVEC inhibit 99, H69AR growth 86K 39* and Fibroblast inh 102.
`CC(C(=O)Nc1ccccc1C(=O)N1CCOCC1)N(c1ccccc1)S(C)(=O)=O` (configuration not stated) gave ERa SRC1 pot 101, ERa coact inh 25, ERb SRC1 inh 3, HUVEC inhibit 101, H69AR growth 86K 109 and Fibroblast inh 101.
For COc1ccc2nc3c(cc2c1)c(NC(=O)c1cccs1)nn3CC(C)C the results were ERa SRC1 pot 104, ERa coact inh 2, ERb SRC1 inh 1, HUVEC inhibit 82, H69AR growth 86K 35* and Fibroblast inh 73.
For O=C(CN(C(=O)CCC(=O)Nc1ccccn1)c1ccc2c(c1)OCCO2)NCCc1ccccc1 the results were ERa SRC1 pot 129, ERa coact inh 2, ERb SRC1 inh 4, HUVEC inhibit 68, H69AR growth 86K 7.0* and Fibroblast inh 90.
For CN1CCN(C(=O)CSc2nc(-c3cccs3)cc(-c3cccs3)c2C#N)CC1 the results were ERa SRC1 pot 82, ERa coact inh 38, ERb SRC1 inh 23, HUVEC inhibit 2.0*, H69AR growth 86K 5.4* and Fibroblast inh 53.
Cc1ccc(-c2csc3ncnc(Sc4nnc(CN5CCCCCC5=O)o4)c23)cc1 was read as ERa SRC1 pot 102, ERa coact inh -4, ERb SRC1 inh 6, HUVEC inhibit 61, H69AR growth 86K -0.2* and Fibroblast inh 31*.
Screening COc1cc(C(=S)N2CCCC2)cc(OC)c1O returned ERa SRC1 pot 81, ERa coact inh 63*[fluorescence artefact?], ERb SRC1 inh -10, HUVEC inhibit 95, H69AR growth 86K 92 and Fibroblast inh 97.
FC(F)(F)COc1nc(N2CCOCC2)nc(N(c2ccccc2)c2ccccc2)n1 was read as ERa SRC1 pot 94, ERa coact inh -8, ERb SRC1 inh -8, HUVEC inhibit 92, H69AR growth 86K 40* and Fibroblast inh 94.
For CCc1nc2ccccc2c(C(=O)OCC(=O)NCCCN2CCCC2=O)c1C the results were ERa SRC1 pot 124, ERa coact inh -6, ERb SRC1 inh -11, HUVEC inhibit 100 and H69AR growth 86K 48.
CCn1c(SCC(=O)N2CCN(c3ccc(F)cc3)CC2)nnc1-c1ccncc1 was read as ERa SRC1 pot 129, ERa coact inh -11, ERb SRC1 inh -6, HUVEC inhibit 102, H69AR growth 86K 85 and Fibroblast inh 99.
For CC(=O)Nc1ccc2[nH]c3ccccc3c2c1 the results were ERa SRC1 pot 124, ERa coact inh -4, ERb SRC1 inh -3, HUVEC inhibit 103, H69AR growth 86K 82 and Fibroblast inh 115.
Screening CC1CCCCN1CCNC(=O)c1cc2c(=O)n(C)c3ccccc3c2n1C (configuration not stated) returned ERa SRC1 pot 71, ERa coact inh 24, ERb SRC1 inh 9, HUVEC inhibit 84, H69AR growth 86K 85 and Fibroblast inh 91.
For CCOC(=O)c1ccc2[nH]c3c(c2c1)CCCCC3=O the results were ERa SRC1 pot 97, ERa coact inh 8, ERb SRC1 inh 8, HUVEC inhibit 76, H69AR growth 86K 93 and Fibroblast inh 107.
C=CC[N+](C)(C)CCCNC(=O)/C=N/O was read as ERa SRC1 pot 110, ERa coact inh -7, ERb SRC1 inh -13, HUVEC inhibit 100, H69AR growth 86K 96 and Fibroblast inh 97.
`CC(C)C(=O)Nc1ccc(C(=O)NC2CCSC2=O)cc1` (configuration not stated) gave ERa SRC1 pot 204*, ERa coact inh 15, ERb SRC1 inh 8, HUVEC inhibit 87, H69AR growth 86K 71 and Fibroblast inh 94.
COc1ccc(C2=Nn3c(nnc3-c3ccccc3)SC2)cc1OC was read as ERa SRC1 pot 93, ERa coact inh 15, ERb SRC1 inh 6, HUVEC inhibit 91, H69AR growth 86K 84 and Fibroblast inh 94.
`CCCNC(=O)N1CCN(c2nc(C(C)C)c3c(c2C#N)CC(C)(C)OC3)CC1` gave ERa SRC1 pot 106, ERa coact inh 5, ERb SRC1 inh -2, HUVEC inhibit 60, H69AR growth 86K 79 and Fibroblast inh 83.
For Cc1ccc(C)c(N2CCN(C(=O)C3CCN(S(=O)(=O)c4cccc5nsnc45)CC3)CC2)c1 the results were ERa SRC1 pot 110, ERa coact inh -8, ERb SRC1 inh -2, HUVEC inhibit 86, H69AR growth 86K 67 and Fibroblast inh 99.
